Measurements as given in PubChem BioAssay.
The source made the active and inactive calls.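 Rule for the calls, unless noted: active = viability at or under a set limit in both replicates, limit being median viability minus 3 SD (cut at about 48% in these data, passing the limit was not always enough); inconclusive = at or under the limit in just one replicate; inactive = at or above the limit in both replicates.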

Key:
[1] = reducers of endogenous Her2 protein level, primary screen, SKBR3 breast tumor cells, AlphaScreen, ATP viability (AID 461;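 active = Her2 level under about 52% in both replicate screens, with viability over 70% of control, limit read from the data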;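 for Her2 level: lower value means less Her2 protein in the cells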;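 for viability: percent of carrier control wells set as 100% viability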); settings: 18-24 h, measured here: SKBR3 viability, ATP luminescence, at 10 µM
[2] = target: Receptor tyrosine-protein kinase erbB-2 (Homo sapiens) (UniProt P04626); test: as above; settings: 18-24 h, at 10 µM, stronger effect = lower value
[3] = SK-BR-3 cell growth inhibitors, pilot screen, 24 h, human (AID 572;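 active = viability at or below 10% of carrier control in both of two separate runs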;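 note: compound exposure lasted between 18 and 24 h rather than exactly 24 h; 100% = carrier-treated control wells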); settings: SK-BR-3 viability, CellTiter-Glo luminescence, at 10 µM, stronger effect = lower value
[4] = HUVEC growth inhibition – cell-based, human, primary screen (AID 575;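 active = viability at or below 30% in both replicate assays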;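 note: 100% = median of untreated cell wells with 0.1% DMSO on each plate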); settings: HUVEC proliferation, CellTiter-Glo luminescence, 72 h; at 10 µM; stronger effect = lower value
How it was run: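 System: primary human umbilical vein endothelial cells; Quantity: 1250 endothelial cells in each well; Buffer or medium: supplemented EBM, 2% fetal bovine serum; Doses: one dose, 10 µM final, 0.1% DMSO; Incubation: 72 h compound incubation; Technique: ATP-based CellTiter-Glo luminescent read; Evaluation: percent of median DMSO-control luminescence; Controls: vehicle and MePR control wells.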

[5] = growth inhibitors of H69AR lung tumor, primary screen, human, duplicate replicates (AID 580); settings: H69AR lung tumor cells viability, ATP luminescence, 72 h; at 10 µM; stronger effect = lower value;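 note: 100% = mean luminescence of untreated wells and 0% = no signal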
[6] = reversal of MRP1-mediated doxorubicin resistance, pilot screen, H69AR cells, doxorubicin co-treatment (AID 601;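 active = viability loss from added drug above about 55%, and viability with drug at most 40%, in both replicates, limit read from the data, passing the limit was not always enough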); settings: CellTiter-Glo, 72 h, at 10 µM; for differential viability (reversal): stronger effect = higher value
[7] = 384-well plate pilot, post-Golgi transport modulator project, inhibition of yeast transport mutant growth (AID 636; in the data active = inhibition above about 31%); settings: absorbance 615 nm, about 18 h, stronger effect = higher value
[8] = growth suppression of yeast trafficking mutant, preliminary HTS, modulators of trafficking downstream of Golgi apparatus project, 1536-format plate, OD 615 nm (AID 637; in the data active = inhibition above about 30%); settings: yeast transport mutant growth, absorbance 615 nm, 18 h; stronger effect = higher value
[9] = H69AR cells + 2 uM doxorubicin, measured here: viability with 2 uM doxorubicin, stronger effect = lower value
[10] = H69AR cells, compound alone cytotoxicity

Chain of Receptor tyrosine-protein kinase erbB-2 (Homo sapiens) (P04626 whole entry, looked up): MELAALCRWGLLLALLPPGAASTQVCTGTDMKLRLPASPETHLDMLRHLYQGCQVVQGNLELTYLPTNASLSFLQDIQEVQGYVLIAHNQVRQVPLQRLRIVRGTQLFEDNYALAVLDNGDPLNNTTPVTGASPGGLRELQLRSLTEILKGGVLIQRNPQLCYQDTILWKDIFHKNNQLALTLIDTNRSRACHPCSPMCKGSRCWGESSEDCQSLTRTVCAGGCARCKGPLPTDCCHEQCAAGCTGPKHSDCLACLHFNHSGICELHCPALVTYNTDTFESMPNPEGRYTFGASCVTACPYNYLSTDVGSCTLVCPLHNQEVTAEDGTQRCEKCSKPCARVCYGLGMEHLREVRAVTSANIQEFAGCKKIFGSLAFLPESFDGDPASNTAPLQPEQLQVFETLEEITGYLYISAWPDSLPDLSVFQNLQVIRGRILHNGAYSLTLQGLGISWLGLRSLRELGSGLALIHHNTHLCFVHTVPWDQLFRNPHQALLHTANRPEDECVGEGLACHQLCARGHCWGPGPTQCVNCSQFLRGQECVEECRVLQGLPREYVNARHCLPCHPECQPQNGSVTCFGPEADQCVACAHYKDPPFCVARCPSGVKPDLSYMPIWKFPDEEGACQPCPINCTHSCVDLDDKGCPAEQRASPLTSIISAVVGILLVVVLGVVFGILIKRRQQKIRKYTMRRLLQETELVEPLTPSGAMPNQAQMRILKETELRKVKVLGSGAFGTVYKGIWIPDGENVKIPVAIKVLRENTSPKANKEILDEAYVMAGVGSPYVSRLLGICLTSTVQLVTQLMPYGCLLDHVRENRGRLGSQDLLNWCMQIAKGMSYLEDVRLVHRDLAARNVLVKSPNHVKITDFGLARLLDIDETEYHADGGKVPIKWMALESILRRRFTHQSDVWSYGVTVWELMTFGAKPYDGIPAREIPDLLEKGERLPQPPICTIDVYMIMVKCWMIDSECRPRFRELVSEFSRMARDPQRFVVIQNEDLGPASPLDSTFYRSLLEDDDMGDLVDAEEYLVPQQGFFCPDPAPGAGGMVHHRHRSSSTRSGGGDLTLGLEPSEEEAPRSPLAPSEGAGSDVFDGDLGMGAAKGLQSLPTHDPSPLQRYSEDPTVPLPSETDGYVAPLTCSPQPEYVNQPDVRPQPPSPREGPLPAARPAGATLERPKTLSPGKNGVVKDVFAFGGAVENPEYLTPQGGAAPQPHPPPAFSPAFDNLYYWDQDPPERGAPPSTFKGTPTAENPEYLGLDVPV

SMILES	viability [1]	Her2 level [2]	viability [3]	viability [4]	viability [5]	differential viability (reversal) ([6]; H69AR cells + 2 uM doxorubicin)	viability [6, 9]	viability [6, 10]	inhibition [7]	inhibition [8]
Cc1cc(C)c(C)c(S(=O)(=O)Nc2ccc(O)cc2)c1C	100%	87.5% (inactive)	100% (inactive)	96.6% (inactive)	96.8% (inactive)	14.1% (inactive)	82.7%	96.8%	-4.4% (inactive)	-1.61% (inactive)
Cc1cc(C(=O)NCc2ccc(S(N)(=O)=O)cc2)cs1	84.5%	87.5% (inactive)	84.5% (inactive)	105% (inactive)	104% (inactive)	13% (inactive)	90.7%	104%	-5.73% (inactive)	4.1% (inactive)
O=c1[nH]c(NCc2ccco2)nnc1Cc1ccccc1Cl	96.5%	84% (inactive)	96.5% (inactive)	41.2% (inactive)	13.3% (active)	-44.5% (inactive)	57.8%	13.3%	-7.67% (inactive)	4.92% (inactive)
Cc1ccc(-n2c(Cc3cccn3C)nnc2SCC(=O)NCc2ccc3c(c2)OCO3)cc1	97.5%	89% (inactive)	97.5% (inactive)	88.2% (inactive)	85.8% (inactive)	5.04% (inactive)	80.7%	85.8%	-5.07% (inactive)	-4.59% (inactive)
Cc1nnc(SCC(=O)N2CC(=O)Nc3ccccc32)n1-c1ccccc1	93%	90% (inactive)	93% (inactive)	102% (inactive)	97% (inactive)	2.75% (inactive)	94.3%	97%	-4.53% (inactive)	4.84% (inactive)
C=CCSC1=C(C#N)C(c2ccccc2OCC)CC(=O)N1 (stereo not given)	94%	81% (inactive)	94% (inactive)	88.3% (inactive)	95.3% (inactive)	3.58% (inactive)	91.8%	95.3%	-5.39% (inactive)	0.5% (inactive)
Cn1c(=O)c2ncn(CC(=O)NCCOc3ccc(C(C)(C)C)cc3)c2n(C)c1=O	96.5%	110% (inactive)	96.5% (inactive)	100% (inactive)	76.2% (inactive)	-17.6% (inactive)	93.8%	76.2%	-5.45% (inactive)	-6.03% (inactive)
COc1ccc(-n2nnnc2-c2cccc(OC)c2)cc1	102%	87.5% (inactive)	102% (inactive)	45.3% (inactive)	34.5% (active)	-26.5% (inactive)	61.1%	34.5%	-5.95% (inactive)	-1% (inactive)
c1ccc(-c2noc(C3CCCCC3)n2)nc1	91%	96.5% (inactive)	91% (inactive)	114% (inactive)	102% (inactive)	11.2% (inactive)	90.4%	102%	0.82% (inactive)	-2.7% (inactive)
COc1ccccc1-c1nc2n(n1)C(c1cccs1)C(C(=O)Nc1cccnc1)=C(C)N2 (stereo not given)	83.5%	95.5% (inactive)	83.5% (inactive)	97.9% (inactive)	87.1% (inactive)	0.115% (inactive)	87%	87.1%	-2.43% (inactive)	-4.92% (inactive)
COc1ccc(C(=O)OC(COc2ccccc2)Cn2ccnc2)cc1 (stereo not given)	83%	97% (inactive)	83% (inactive)	79.6% (inactive)	94.7% (inactive)	9.57% (inactive)	85.1%	94.7%	100% (active)	95.5% (active)
Cc1cccc(Cn2c(=O)n(Cc3ccco3)c(=O)c3ccccc32)c1	87%	97.5% (inactive)	87% (inactive)	100% (inactive)	92.5% (inactive)	-9.65% (inactive)	102%	92.5%	-2.11% (inactive)	1.15% (inactive)
O=C(CSc1nnc(CNC(=O)c2cccs2)o1)Nc1cccc(C(F)(F)F)c1	83.5%	98.5% (inactive)	83.5% (inactive)	82.7% (inactive)	92.8% (inactive)	1.86% (inactive)	90.9%	92.8%	-0.13% (inactive)	-7% (inactive)
CC(C)C(NC(=O)c1ccco1)C(=O)NCC(c1ccco1)N1CCCCC1 (stereo not given)	96.5%	94.5% (inactive)	96.5% (inactive)	94.8% (inactive)	93.9% (inactive)	18.1% (inactive)	75.8%	93.9%	-2.97% (inactive)	-0.32% (inactive)
